Laboratory results from ChEMBL document CHEMBL2396619, “Synthesis and neuroprotective effect of E-3,4-dihydroxy styryl aralkyl ketones derivatives against oxidative stress and inflammation” (Bioorg Med Chem Lett, 2013).
The source made the active and inactive calls. The rule behind the calls is not given here.

How the values were obtained:
[1] = test system: PC-12; assay: Neuroprotective activity in rat PC12 cells assessed as protection against H2O2-induced reduction of cell viability at 10 uM treated 3 hrs before H2O2 addition measured after 5 hrs by MTT assay; assay type: functional, cell-based
Method in brief: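 PC12 cells pretreated with compound at 10 µM for 3 h, then exposed to 500 µM H2O2 for 5 h. Viability measured by MTT and expressed as OD(treated)/OD(control) ×100%, with untreated cells (no compound, no H2O2) set to 100%. Mean ± SD, n = 3.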

[2] = test system: BV-2; assay: Antineuroinflammatory activity in mouse BV2 cells assessed as reduction of LPS-induced nitric oxide production treated 3 hrs before LPS addition measured after 24 hrs by Griess assay; assay type: functional, cell-based
Method in brief: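 LPS-stimulated BV2 microglia; nitrite in culture supernatant measured by Griess assay: supernatant mixed with an equal amount of Griess reagent, incubated in the dark, absorbance read at 540 nm.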

[3] = Cytotoxicity against mouse BV2 cells assessed as cell viability at 50 uM after 24 hrs by MTT assay; assay type: cell-based, BV-2; conditions: read-out: Activity
Method in brief: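 BV2 cells exposed to compounds at up to 50 µM for up to 24 h; viability determined by MTT assay.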

[4] = test system: Radical scavenging activity; assay: Antioxidant activity assessed as DPPH free radical scavenging activity after 60 mins by spectrophotometry; assay type: functional
[5] = test system: Radical scavenging activity; assay: Antioxidant activity assessed as DPPH free radical scavenging activity at 50 uM after 60 mins by spectrophotometry; assay type: functional
[6] = Ratio of caffeic acid phenethyl ester IC50 to compound IC50 for DPPH free radical scavenging activity
[7] = test system: BV-2; assay: Ratio of caffeic acid phenethyl ester IC50 to compound IC50 for antineuroinflammatory activity in mouse BV2 cells assessed as reduction of LPS-induced nitric oxide production; assay type: functional

Row | SMILES | IC50 [2] [µM] | IC50 [4] [µM] | Activity [1] | viability at 24 h, 50 µM [3] [%] | inhibition [5] | Ratio IC50 [6] | Ratio IC50 [7]
1 | O=C(/C=C/c1ccc(O)c(O)c1)CCc1cccc(Cl)c1 | 10.3 | 11.1 | Active | > 90 | – | – | –
2 | COc1ccc(CCC(=O)/C=C/c2ccc(OC(C)=O)c(OC(C)=O)c2)cc1OC | 12.6 | – | Active | > 90 | inactive | – | –
3 | COc1ccc(CCC(=O)/C=C/c2ccc(OC(C)=O)c(OC(C)=O)c2)c(OC)c1 | 9.3 | – | Active | > 90 | inactive | – | –
4 | COc1ccc(CCC(=O)/C=C/c2ccc(O)c(O)c2)c(OC)c1 | 10.6 | 14 | Active | > 90 | – | – | –
5 | O=C(/C=C/c1ccc(O)c(O)c1)CCCc1ccccc1 | 6.4 | 9.2 | Active | > 90 | – | 1.3 | –
6 | O=C(/C=C/c1ccc(O)c(O)c1)CCc1ccccc1 | 14.1 | 12.7 | Active | > 90 | – | – | –
7 | CC(=O)Oc1ccc(/C=C/C(=O)CCc2ccccc2)cc1OC(C)=O | 12.3 | – | Active | > 90 | inactive | – | –
8 | CC(=O)Oc1ccc(/C=C/C(=O)OCCc2ccccc2)cc1OC(C)=O | – | – | – | – | inactive | – | –
9 | CC(=O)Oc1ccc(/C=C/C(=O)CCc2cccc(Cl)c2)cc1OC(C)=O | 8.3 | – | Active | > 90 | inactive | – | –
10 | COc1ccc(CCC(=O)/C=C/c2ccc(O)c(O)c2)cc1OC | 14.5 | 13.2 | Active | > 90 | – | – | –

Further compounds by falling IC50 [2], results first:

Row | IC50 [2] [µM] | IC50 [4] [µM] | SMILES | Activity [1] | viability at 24 h, 50 µM [3] [%] | inhibition [5] | Ratio IC50 [6] | Ratio IC50 [7]
11 | 6.3 | 12.1 | COc1cc(CCC(=O)/C=C/c2ccc(O)c(O)c2)ccc1O | Active | > 90 | – | – | –
12 | 5.9 | 10.6 | O=C(/C=C/c1ccc(O)c(O)c1)CCCCc1ccccc1 | Active | > 90 | – | – | –
13 | 5.5 | – | COc1cc(CCC(=O)/C=C/c2ccc(OC(C)=O)c(OC(C)=O)c2)ccc1O | Active | > 90 | inactive | – | –
14 | 5.3 | – | CC(=O)Oc1ccc(/C=C/C(=O)CCCc2ccccc2)cc1OC(C)=O | Active | > 90 | inactive | – | –
15 | 4.2 | – | CC(=O)Oc1ccc(/C=C/C(=O)CCCCc2ccccc2)cc1OC(C)=O | Active | > 90 | inactive | – | 1.5
